In article PMC8745002 (European journal of immunology, 2021):

Legend:
[1] = In vitro plasma stability assay, human plasma; assay type: in vitro ADME; settings: 37 °C
How it was run: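 Compound in DMSO, diluted to a 0.1 mM working solution in DMSO:water (1:1, v/v). Mouse, rat or human plasma thawed and pre-warmed at 37 °C, then mixed 100:1 (plasma:working solution). Incubated at 37 °C, 5% CO2, shaking at 200 rpm. Half-life determined from this plasma incubation.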

[2] = In vitro plasma stability assay, mouse plasma; assay type: in vitro ADME; settings: 37 °C, comparison in words
[3] = test system: SRBC-vaccinated mice; assay: SRBC vaccination mouse model, flow cytometry of splenic cells; assay type: in vivo, C57/BL6 mice; settings: FX1 80 mg/kg once daily, 8-day course; spleen, day 11
How it was run: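 Male C57/BL6 mice, 8–12 weeks old, given 100 µL 10% SRBC i.p. on day 0. Compound dosed in 100 µL vehicle from day 3; vehicle controls matched. Spleens taken on day 11 and meshed through a 70 µm strainer. Cells spun 2000 rpm for 10 min, washed in PBS with 2% FBS. Two million mononuclear cells stained for surface and intracellular markers, analysed on a 4-laser LSRII.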

[4] = test system: SRBC-vaccinated mice; assay: SRBC-specific IgM and IgG1 detection in plasma by flow cytometry; assay type: in vivo, C57/BL6 mice; settings: mice receiving FX1 (80 mg/kg once daily)
How it was run: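 Plasma taken on day 11 from SRBC-vaccinated (100 µL 10% i.p.) male C57/BL6 mice given compound or vehicle (100 µL) from day 3, diluted 1:5 in PBS. 5 µL incubated with 20 µL 2% SRBC for 5 min, then 20 min with fluorescent anti-mouse IgM or IgG1. Washed, fixed in 1% PFA, read by flow with isotype controls. MFI normalised to unvaccinated-mouse plasma, as fold change.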

[5] = test system: SRBC-vaccinated mice; assay: Mouse pan IgG and IgM ELISA; assay type: in vivo, C57/BL6 mice; settings: 11 days after vaccination
How it was run: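 Male C57/BL6 mice, 8–12 weeks old, given 100 µL 10% SRBC i.p. on day 0. From 3 days later, 8-day course of test compound (100 µL vehicle, once or three times daily, 5 h apart) or vehicle on the same schedule. Plasma collected at CO2 euthanasia on day 11. Total IgG and IgM measured by commercial ELISA kit per manufacturer. Welch test.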

[6] = test system: BCL6; settings: cited from earlier work
[7] = cited from earlier work
[8] = test system: rhesus macaque; settings: FX1 treatment; cited from earlier work

## O=C(O)CCN1C(=O)/C(=C2/C(=O)Nc3ccc(Cl)cc32)SC1=S [FX1]
[1]
  T1/2 in human plasma: 3.29 h
[2]
  stability (T1/2) in mouse plasma: significantly longer stability over AP-4-287 in mouse plasma
[3]
  GC B cells: can lower GC B
  frequency of CD4+ Tfh within GCs: did not reduce
[4]
  SRBC-specific IgM and IgG1 vs vehicle: Lower
[5]
  total titer of plasma pan IgG and IgM vs vehicle: no difference
[6]
  affinity compared with natural ligand (SMRT): higher affinity than its natural ligand (SMRT)
[7]
  aqueous solubility: poor aqueous solubility
[8]
  lymphoid hyperplasia: reversal of lymphoid hyperplasia
